Consider 17 compounds from ChEMBL document CHEMBL3259620, “Structure-activity relationships and molecular modelling of new 5-arylidene-4-thiazolidinone derivatives as aldose reductase inhibitors and potential anti-inflammatory agents” (Eur J Med Chem, 2014).

Each structure is given as a SMILES string. Calls of active or inactive are those of the source. No cut-off for these calls is given here.

Assay [1] addresses Aldo-keto reductase family 1 member B1 (Bos taurus, UniProt P16116). Briefly: Inhibition of bovine aldose reductase assessed as oxidation of NADPH. Put shortly: (§1)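 AR purified from bovine lens (specific activity 1.2 U/mg), 5 mU per assay. Mixture of 0.25 M sodium phosphate pH 6.8, 4.67 mM D,L-glyceraldehyde, 0.11 mM NADPH, 0.38 M ammonium sulphate, 0.5 mM EDTA, 1% DMSO final. NADPH oxidation followed as absorbance decrease at 340 nm, 37 °C. IC50 by nonlinear fit to one-site competition log dose–inhibition curve.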

Assay [2] has as its target T1, Nuclear factor NF-kappa-B complex (Homo sapiens) (UniProt Q00653+P19838+Q04206). Briefly: Inhibition of IFN-gamma/histamine-induced NF-kappaB activation in human NCTC-2544 cells assessed as inhibition of nuclear translocation at 10 uM after 48 hrs by Western blot analysis relative to sorbinil. The assay is classed as cell-based. In short, it runs like this:
(§2)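 NCTC 2544 keratinocytes kept at 37 °C in 95% air/5% CO2, medium with 10% foetal calf serum plus penicillin/streptomycin, plated 1.5 × 10⁶ per dish 24 h beforehand. Stimulated with 200 U/ml IFN-γ and 10^-4 M histamine while exposed to compound; after 48 h, lysates (50 µg protein) run in Western blots against NF-κB p50 (nuclear activated form) or iNOS, signal normalized to α-tubulin. Each experiment at least three times in triplicate, mean ± SEM.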
Background: Immunoblotting shows a protein as a band on a membrane.

The target of assay [3] is T1, Nuclear factor NF-kappa-B complex (Homo sapiens). Briefly: Inhibition of IFN-gamma/histamine-induced NF-kappaB activation in human NCTC-2544 cells assessed as inhibition of nuclear translocation at 10 to 20 uM after 48 hrs by Western blot analysis. It counts as cell-based. Put shortly: as §2
Assay [4] has as its system NCTC-2544. Briefly: Antiinflammatory activity in human NCTC-2544 cells assessed as reduction of IFN-gamma/histamine-induced-induced iNOS expression at 20 uM after 48 hrs by Western blot analysis relative to control level. It counts as functional, cell-based. In short, it runs like this:
as §2

Assay [5] deals with NCTC-2544. Briefly: Antiinflammatory activity in human NCTC-2544 cells assessed as reduction of IFN-gamma/histamine-induced-induced iNOS expression at 10 to 20 uM after 48 hrs by Western blot analysis. The assay is classed as functional, cell-based. In short, it runs like this:
as §2

Assay [6] has as its target Aldo-keto reductase family 1 member B1 (Bos taurus) (UniProt P16116). Briefly: Inhibition of bovine aldose reductase assessed as oxidation of NADPH at 50 uM. In short, it runs like this: as §1

T1 sequence (P19838 whole entry, looked up): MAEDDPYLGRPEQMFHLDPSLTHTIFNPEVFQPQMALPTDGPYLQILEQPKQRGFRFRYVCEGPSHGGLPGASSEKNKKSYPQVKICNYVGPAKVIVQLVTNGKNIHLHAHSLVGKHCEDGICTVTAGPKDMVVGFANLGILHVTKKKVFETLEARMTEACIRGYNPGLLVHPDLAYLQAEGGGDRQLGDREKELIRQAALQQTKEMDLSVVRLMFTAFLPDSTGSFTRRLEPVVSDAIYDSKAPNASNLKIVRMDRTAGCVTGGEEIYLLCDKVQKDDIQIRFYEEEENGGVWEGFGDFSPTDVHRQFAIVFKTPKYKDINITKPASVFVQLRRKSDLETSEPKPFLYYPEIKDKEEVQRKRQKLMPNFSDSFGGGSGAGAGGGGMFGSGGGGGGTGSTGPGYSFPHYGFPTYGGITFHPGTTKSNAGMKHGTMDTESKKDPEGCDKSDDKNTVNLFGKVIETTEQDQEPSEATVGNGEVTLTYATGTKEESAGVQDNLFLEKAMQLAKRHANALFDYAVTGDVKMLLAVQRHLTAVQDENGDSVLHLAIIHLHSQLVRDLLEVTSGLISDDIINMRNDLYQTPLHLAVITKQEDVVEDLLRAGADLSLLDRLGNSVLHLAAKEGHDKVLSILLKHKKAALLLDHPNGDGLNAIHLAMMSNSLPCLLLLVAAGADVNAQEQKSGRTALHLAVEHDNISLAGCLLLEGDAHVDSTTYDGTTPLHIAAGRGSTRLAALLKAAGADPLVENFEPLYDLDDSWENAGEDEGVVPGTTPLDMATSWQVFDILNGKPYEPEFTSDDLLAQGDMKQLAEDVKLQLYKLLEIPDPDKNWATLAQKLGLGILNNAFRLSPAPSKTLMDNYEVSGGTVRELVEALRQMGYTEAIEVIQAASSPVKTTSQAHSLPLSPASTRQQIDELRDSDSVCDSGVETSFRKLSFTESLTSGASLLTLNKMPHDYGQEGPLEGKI
T1 sequence (Q00653 whole entry, looked up): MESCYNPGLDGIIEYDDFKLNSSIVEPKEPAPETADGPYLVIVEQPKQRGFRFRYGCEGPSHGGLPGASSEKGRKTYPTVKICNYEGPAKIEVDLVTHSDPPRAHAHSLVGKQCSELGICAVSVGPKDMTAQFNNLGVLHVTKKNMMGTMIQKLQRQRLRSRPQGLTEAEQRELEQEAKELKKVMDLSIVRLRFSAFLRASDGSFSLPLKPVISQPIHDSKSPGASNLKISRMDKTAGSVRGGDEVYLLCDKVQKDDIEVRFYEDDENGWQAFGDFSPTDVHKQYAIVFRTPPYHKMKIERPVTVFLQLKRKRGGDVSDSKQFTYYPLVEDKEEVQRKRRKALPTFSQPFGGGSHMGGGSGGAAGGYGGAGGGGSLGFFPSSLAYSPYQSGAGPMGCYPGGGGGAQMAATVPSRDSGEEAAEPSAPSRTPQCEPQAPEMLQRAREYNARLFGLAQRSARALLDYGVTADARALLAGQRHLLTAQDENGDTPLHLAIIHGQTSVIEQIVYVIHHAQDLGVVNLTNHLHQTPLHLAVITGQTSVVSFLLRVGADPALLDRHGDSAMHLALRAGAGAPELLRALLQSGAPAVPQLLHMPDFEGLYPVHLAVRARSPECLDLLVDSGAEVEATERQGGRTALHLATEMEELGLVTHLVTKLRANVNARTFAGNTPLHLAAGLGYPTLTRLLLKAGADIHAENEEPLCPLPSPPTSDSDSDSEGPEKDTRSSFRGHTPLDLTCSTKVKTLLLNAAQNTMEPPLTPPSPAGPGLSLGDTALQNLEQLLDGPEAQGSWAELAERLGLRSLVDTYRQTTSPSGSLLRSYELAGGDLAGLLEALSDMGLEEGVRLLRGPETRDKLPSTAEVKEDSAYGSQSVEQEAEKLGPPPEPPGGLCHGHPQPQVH
T1 sequence (Q04206 whole entry, looked up): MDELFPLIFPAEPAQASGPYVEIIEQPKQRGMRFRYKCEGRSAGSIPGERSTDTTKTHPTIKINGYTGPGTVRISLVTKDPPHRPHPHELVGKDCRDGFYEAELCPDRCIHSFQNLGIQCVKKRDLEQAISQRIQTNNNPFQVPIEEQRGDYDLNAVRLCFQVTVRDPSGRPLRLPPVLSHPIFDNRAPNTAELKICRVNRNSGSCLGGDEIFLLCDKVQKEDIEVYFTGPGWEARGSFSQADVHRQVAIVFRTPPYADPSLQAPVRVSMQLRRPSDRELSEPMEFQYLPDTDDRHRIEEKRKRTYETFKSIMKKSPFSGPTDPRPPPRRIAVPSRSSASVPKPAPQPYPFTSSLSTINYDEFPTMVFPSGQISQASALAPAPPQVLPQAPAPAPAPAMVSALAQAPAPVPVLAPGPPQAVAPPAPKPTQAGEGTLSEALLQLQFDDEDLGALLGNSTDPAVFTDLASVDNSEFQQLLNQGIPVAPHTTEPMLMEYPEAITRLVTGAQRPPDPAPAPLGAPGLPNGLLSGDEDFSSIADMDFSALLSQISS

The IC50 is the concentration that gives 50% inhibition. For `COc1ccc(/C=C2\SC(=O)N(CC(=O)O)C2=O)cc1OCC(N)=O`, the IC50 in assay [1] is 520 nM.

In general, inhibition refers to how much of the control response was suppressed. As for `O=C1NC(=O)[C@@]2(CCOc3ccc(F)cc32)N1`, the inhibition result in assay [2] is “Active”.

Take `NC(=O)COc1cccc(/C=C2\SC(=S)NC2=O)c1`: the “NF-kappaB nuclear translocation inhibition (active/not active)” value in assay [3] is “inactive”. In addition, the inhibition result in assay [4] and in assay [5] was “Active” in each case. Also, the concentration for half-maximal inhibition (IC50) in assay [1] was determined as 8650 nM.

For the compound `NC(=O)COc1ccc(/C=C2\SC(=O)NC2=O)cc1`, in assay [6], the inhibition is 40%.

Take `COc1cc(/C=C2\SC(=S)NC2=O)ccc1OCC(N)=O`: in assay [1], the IC50 turned out to be 11600 nM.

In the case of `NC(=O)COc1cccc(/C=C2\SC(=S)N(CC(=O)O)C2=O)c1`, the “NF-kappaB nuclear translocation inhibition (active/not active)” value in assay [3] is “Active”. In addition, the inhibition entry in assay [5] was “inactive”. The IC50 in assay [1] stood at 130 nM. For the same compound, in assay [2], the inhibition result is “Active”.

Consider `NC(=O)COc1ccc(/C=C2\SC(=O)N(CC(=O)O)C2=O)cc1`, for which the IC50 in assay [1] came to 560 nM.

As for `COc1cc(/C=C2\SC(=S)N(CC(=O)O)C2=O)ccc1OCC(N)=O`, the “NF-kappaB nuclear translocation inhibition (active/not active)” value in assay [3] was “Active”. For the same compound, the inhibition entry in assay [5] and in assay [2] was “Active” throughout. Moreover, in assay [1], the IC50 was 110 nM.

In the case of `NC(=O)COc1ccc(/C=C2\SC(=S)N(CC(=O)O)C2=O)cc1`, the 50% inhibitory concentration (IC50) in assay [1] came to 130 nM.

Take `COc1ccc(/C=C2\SC(=O)NC2=O)cc1OCC(N)=O`: the IC50 in assay [1] came to 22600 nM.

For `COc1cc(/C=C2\SC(=O)NC2=O)ccc1OCC(N)=O`, the IC50 in assay [1] came out at 33900 nM.

For the compound `NC(=O)COc1ccc(/C=C2\SC(=S)NC2=O)cc1`, the inhibition in assay [6] was determined as 34%.

On to `COc1ccc(/C=C2\SC(=S)NC2=O)cc1OCC(N)=O`, for which the “NF-kappaB nuclear translocation inhibition (active/not active)” value in assay [3] was “inactive”. For the same compound, the inhibition result in assay [4] and in assay [5] was “Active” each time. Also, the half-maximal inhibitory concentration (IC50) in assay [1] worked out at 9200 nM.

As for `COc1ccc(/C=C2\SC(=S)N(CC(=O)O)C2=O)cc1OCC(N)=O`, the “NF-kappaB nuclear translocation inhibition (active/not active)” value in assay [3] is “Active”. In addition, the inhibition entry in assay [4], in assay [5] and in assay [2] was “Active” each time. In addition, in assay [1], the half-inhibitory concentration (IC50) was determined as 130 nM.

With `NC(=O)COc1cccc(/C=C2\SC(=O)NC2=O)c1`, the half-maximal inhibitory concentration (IC50) in assay [1] came to 21500 nM.

Take `COc1cc(/C=C2\SC(=O)N(CC(=O)O)C2=O)ccc1OCC(N)=O`: the concentration for half-maximal inhibition (IC50) in assay [1] amounted to 500 nM.

As to `NC(=O)COc1cccc(/C=C2\SC(=O)N(CC(=O)O)C2=O)c1`, the half-inhibitory concentration (IC50) in assay [1] came to 1010 nM.
